Source: PubChem
The list is not random: actives were taken first. Their share in the collection is about 3.4%.
APOBEC3A inh: blocks human APOBEC3A ssDNA deamination; P31941; recombinant A3A, FAM/TAMRA ssDNA deamination fluorescence; inhibition, % at 20 µM; 0.41% of 330,000 active;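 active = at least 40% inhibition at 20 µM here, with at most 30% in a related deaminase screen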
AHR act: human AHR activation; P35869; AHR-responsive luciferase reporter cells, luminescence; activation, % at 5 µM; 2.5% of 320,000 active; in the data active = activation above about 47%
Target sequence (P35869 whole entry, looked up): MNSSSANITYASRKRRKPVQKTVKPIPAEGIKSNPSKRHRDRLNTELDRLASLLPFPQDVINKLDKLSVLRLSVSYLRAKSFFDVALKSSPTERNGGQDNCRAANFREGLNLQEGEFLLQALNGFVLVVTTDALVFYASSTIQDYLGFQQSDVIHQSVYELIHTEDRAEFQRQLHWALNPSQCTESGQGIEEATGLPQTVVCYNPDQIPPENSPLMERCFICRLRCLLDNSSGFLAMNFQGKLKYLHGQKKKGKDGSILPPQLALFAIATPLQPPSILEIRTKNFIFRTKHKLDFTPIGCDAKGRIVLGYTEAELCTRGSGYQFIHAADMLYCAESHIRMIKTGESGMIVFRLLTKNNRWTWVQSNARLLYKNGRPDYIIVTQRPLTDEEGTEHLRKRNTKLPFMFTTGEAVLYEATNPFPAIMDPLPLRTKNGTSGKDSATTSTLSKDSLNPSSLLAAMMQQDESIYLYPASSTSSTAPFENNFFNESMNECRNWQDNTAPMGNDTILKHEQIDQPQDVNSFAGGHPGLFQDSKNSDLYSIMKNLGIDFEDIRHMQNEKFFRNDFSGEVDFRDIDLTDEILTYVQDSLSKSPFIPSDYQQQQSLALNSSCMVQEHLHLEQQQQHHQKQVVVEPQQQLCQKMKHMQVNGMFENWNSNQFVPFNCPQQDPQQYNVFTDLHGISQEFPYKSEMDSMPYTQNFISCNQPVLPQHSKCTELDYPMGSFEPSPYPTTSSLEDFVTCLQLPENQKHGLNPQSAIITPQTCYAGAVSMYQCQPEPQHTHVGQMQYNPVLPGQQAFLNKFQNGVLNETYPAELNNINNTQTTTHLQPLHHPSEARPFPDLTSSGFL
UCH37 DUB inh: human UCH37 deubiquitinating enzyme inhibition; purified proteasome/UCH37, Ub-AMC cleavage fluorescence; inhibition, % (no concentration beside the values); Q9Y5K5; 0.33% of 330,000 active;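 active = mean inhibition over replicate wells above about 20%, limit read from the data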
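System: Proteasome-associated human UCH37 deubiquitinase; Input: 0.15 nM proteasome in added enzyme buffer; Also added: Ub-AMC substrate from 1 µM stock; Incubation: 30 min compound-proteasome preincubation then 25 min substrate reaction, room temperature; Detection: fluorescence, ex 355 nm, em 460 nm; Read-out: % inhibition of Ub-AMC cleavage fluorescence; Benchmarks: no-proteasome and no-compound wells.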
Arr AP2 block: human beta-arrestin and AP2 interaction inhibition | FITC-arrestin peptide / GST-AP2 beads, flow cytometry; AP2 beta2 appendage carries R879A mutation | inhibition, % at 10 µM | AID 504490 | 0.31% of 340,000 active;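 active = inhibition above a set limit, near 3 SD of compounds lacking own fluorescence, cut at about 54% in these data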
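System: GST-tagged AP2 beta2-adaptin appendage (R879A) on 4 µm glutathione beads / Reagent: FITC-arrestin peptide, 50 nM / Detection: HyperCyt-sampled flow cytometry, FL1 channel, ex 488/em 535 nm / Timing: 12 min plus 1 h, RT / Buffer or medium: PBS plus Tween 20 (0.05%) and BSA (0.1%)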
PolyA inhibitor: inhibitors of polyadenylation in S. cerevisiae | activity score, % at 12 µM | S. cerevisiae SKY197-pL101 polyadenylation reporter, beta-gal luminescence; efflux-impaired pdr1/pdr3 knockout yeast; score 100 = 6 SD above DMSO | 0.02% of 300,000 active;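 active = lowest replicate activity score at least 50, where 100 means six control SD above control mean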;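 note: yeast exposed to compound for 9 h at 30 °C; higher score means more reporter readthrough which indicates perturbed polyadenylation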
APOBEC3G inh: inhibitors of human APOBEC3G DNA deaminase. Q9HC16. recombinant A3G, ssDNA deamination FAM/TAMRA fluorescence. inhibition, % at 20 µM. 0.28% of 330,000 active. AID 493012;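 active = inhibition of at least 40% at 20 µM, with no more than 30% in the related APOBEC3A deaminase screen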
A number is an active result; 0 = inactive; ? = inconclusive; - = no result shown.

SMILES	APOBEC3A inh	AHR act	UCH37 DUB inh	Arr AP2 block	PolyA inhibitor	APOBEC3G inh
CCCc1nn(C)c(C(=O)Nc2cccc(Cl)c2)c1Cl	0	88.8	0	0	0	0
COc1ccc(-c2csc3nc(-c4cccnc4)nc(Cl)c23)cc1OC	0	0	0	0	0	0
O=C(CCc1ccc(S(=O)(=O)NC2CCCCC2)cc1)N(Cc1ccccc1)Cc1ccccc1	0	0	33	0	0	0
O=C(COc1ccc(C=NNC(=O)c2ccccc2Br)cc1)Nc1ccccc1	-	-	0	-	-	-
CCCOc1ccc(-c2c(C(=O)NN=Cc3cccs3)nnn2-c2nonc2N)cc1	-	-	0	-	-	-
COCc1cc(=O)n2[nH]c(-c3ccsc3-n3c(C)ccc3C)cc2n1	0	0	0	0	0	0
O=C(Nc1cccc(-c2csc(Nc3ccccc3)n2)c1)c1cc([N+](=O)[O-])cc(C(F)(F)F)c1	0	0	0	0	0	0
COc1cc2c(cc1OC)CN(CC(=O)Nc1ccccc1C#N)CC2	0	50.1	0	0	0	0
CCOC(=O)/C(C#N)=C\N(C)C	0	0	0	0	0	0
Cc1sc2nc(SCC(=O)N3CCCC3)[nH]c(=O)c2c1C	0	59	0	0	0	0
COc1ccc(Cl)cc1N/C(N)=N/c1nc(C)cc(C)n1	0	0	0	0	0	0
CCCn1c(=O)c(C(=O)NCCc2ccccc2)c(O)c2ccccc21	0	0	0	0	0	0
O=C(Nc1cccc(C(F)(F)F)c1)c1cccnc1NCCO	0	52	0	0	0	0
CN(C)CCCCCCCCCCC(=O)C=NO	-	-	0	-	-	-
CCCn1cccc(C(=O)Nc2ccc(OC)cc2)c1=O	0	75	0	0	0	0
COc1ccccc1/C=N/NC(=O)c1ccc2c(c1)OCO2	0	51	-	0	0	0
Cc1ccc(CONC(=O)c2ccc(Cl)cc2)cc1	0	73	0	0	-	0
COc1ccc(NC(=O)Nc2c(O)ccc3ccccc23)cc1	0	67	0	0	0	0
Cc1cccc(C=Nc2ccccc2C(N)=O)c1	0	0	0	0	0	0
Cc1ccc(C=Nc2ccccc2C(N)=O)s1	0	54.6	0	0	0	0
COc1ccc(-c2nc(SCC(=O)NC3CCCC3)c(-c3ccc(OC)cc3)[nH]2)cc1	0	49	0	0	?	0
COc1ccc(CN2CCNC(=O)C2CC(=O)NCC(C)(C)N2CCOCC2)cc1C (configuration not stated)	0	61	0	0	0	0
CCCCc1cc(=O)oc2cc(C)cc(OCC(=O)Nc3cccnc3)c12	0	51	0	0	0	0
COc1ccc(C(=O)NCC(=O)NN=Cc2cccnc2)cc1OC	-	-	0	-	-	-
O=C(CNC(=O)c1ccco1)NN=Cc1cc(Br)ccc1O	-	-	0	-	-	-
SMILES	APOBEC3A inh	AHR act	UCH37 DUB inh	Arr AP2 block	PolyA inhibitor	APOBEC3G inh
CC(=NN1CCN(Cc2cccc3ccccc23)CC1)c1ccco1	-	-	0	-	-	-
COc1cc(OC)c(C(=O)O/N=C(\N)c2ccccc2)cc1OC	0	77.6	0	0	0	0
O=C(Nc1ccccc1N1CCOCC1)c1cccc([N+](=O)[O-])c1	0	67	0	0	0	0
C/C(=C\C=C(C#N)C#N)c1cc(C#N)c(N)o1	0	-	0	0	58.9	0
COc1ccc(NC(=O)CSc2nnc(-c3ccccc3)n2N)cc1	0	0	0	0	0	0
CCOc1ccccc1Nc1ncnc2ccc(Br)cc12	0	76.0	0	0	0	0
COC(=O)C=c1sc(=C(C#N)C(=O)N2CCOCC2)n(-c2ccccc2)c1=O	-	-	0	-	-	-
COc1ccc2c(c1)CC(C(=O)Nc1ccc(Cl)cc1)C(=NO)O2 (configuration not stated)	-	-	0	-	-	-
O=c1[nH]cnc2c1sc1nc3c(c(-c4ccc(Cl)cc4)c12)CCC3	0	0	0	0	0	0
Cc1cc2cc(C)c(NCCNC(=O)c3ccccc3)nc2cc1C	0	63	0	0	0	0
CC(=O)c1c(C)[nH]c(C(=O)Nc2ccc(Cl)cc2F)c1C	0	0	0	0	0	0
Cc1ccccc1OCC(=O)Nc1nnc(C2CC2)s1	0	0	0	0	-	0
Cn1c(O)c(/C=C2\C=NN=C2c2ccccc2)sc1=S	0	75	0	0	0	0
COc1ccc(C=NNC(=O)C(=O)NCc2cccnc2)cc1	-	-	0	-	-	-
COc1ccc2oc(C(=O)Nc3nccs3)c(C)c2c1	0	77	0	0	0	0
Cc1cccc(Nc2nc(-c3ccncc3)cs2)c1	0	54.4	0	0	0	0
COc1ccccc1/C=C/C(=O)OCC(=O)NCc1ccc2c(c1)OCO2	0	0	0	0	-	0
CCCCCCOc1ccc(C=c2sc(=C(C#N)C(=O)NCc3ccco3)n(-c3ccccc3)c2=O)cc1	-	-	0	-	-	-
CC1=NN(c2ccc(C(F)(F)F)cn2)C(=O)C1	0	51	0	0	0	0
Cc1nc(Cl)sc1C(=O)Nc1ccc(Cl)cc1	0	93	0	0	0	0
O=C(NN1CCOCC1)c1ccc(Cl)cc1	0	0	0	0	0	0
CCOC(=O)CN1C=C(c2ccc3ccccc3n2)C(C[N+](=O)[O-])c2ccccc21 (configuration not stated)	0	67	0	0	0	0
Cc1cc(C)nc(SCc2ccc(C(=O)NN=Cc3ccncc3)cc2)n1	-	-	0	-	-	-
Cn1c(CNC(=O)c2ccccc2F)cc2ccccc21	0	50	0	0	0	0
Cc1ccc2[nH]c3c(c2c1)CCc1cn[nH]c1-3	0	52.9	0	0	0	0
SMILES	APOBEC3A inh	AHR act	UCH37 DUB inh	Arr AP2 block	PolyA inhibitor	APOBEC3G inh
Cc1cccc(C=Nn2c(-c3ccccn3)n[nH]c2=S)c1	-	-	0	-	-	-
CC1(C)C2CC=C(C=Nn3cnnc3)C1C2 (configuration not stated)	-	-	0	-	-	-
COc1ccc(-n2nc3cc(C)c(N)c(Br)c3n2)cc1	0	49	0	0	0	0
Cc1cccc(NC2=CC(=NS(=O)(=O)c3cccs3)c3ccccc3C2=O)c1	-	-	50	-	-	-
CCc1ccc2nc(NC(=O)C3CSC4(C)CCC(=O)N34)sc2c1 (configuration not stated)	0	66	0	0	0	0
O=C(Cn1c(=S)[nH]c2ncccc2c1=O)NCCc1ccccc1	0	56.9	0	-	0	0
O=C(/C=C\c1cn(-c2ccccc2)nc1-c1ccccc1)Nc1nccs1	0	73	0	0	0	0
Cc1ccc(NC2=C/C(=N\S(=O)(=O)c3cccs3)c3ccccc3C2=O)c(C)c1	0	0	65	0	0	0
O=C(ON=C1CCCc2ccccc21)c1ccc(F)cc1	-	-	0	-	-	-
COc1ccc(Cl)cc1C=NNC(=O)c1c(-c2ccccc2)noc1C	-	-	0	-	-	-
Cc1ccc(NC2CCCN(C(=O)C3CCCCC3)C2)cc1C (configuration not stated)	0	60	0	0	0	0
